Assay results as given in ChEMBL document CHEMBL1137702, “Identification of hydrolytically stable and selective P2Y(1) receptor agonists” (Eur J Med Chem, 2009).
Each block holds one molecule with its values, some of them ahead of it.

Assays:
P2Y purinoceptor 1 [1] = biological target: T1, P2Y purinoceptor 1 (Meleagris gallopavo, UniProt P49652); assay: Antagonist activity at turkey P2Y1 receptor expressed in human 1321N1 cells assessed as inhibition of 2-MeS-ADP-induced increase in intracellular calcium concentration by dual-excitation spectrofluorimetric analysis; format: functional, cell-based
Outline: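 Fura-2-loaded suspensions of stably transfected 1321N1 cells were assayed at 37 °C in HEPES-buffered saline pH 7.4 with 1 mM Ca2+ and Mg2+. […] [Ca2+]i was read by dual-excitation spectrofluorometry.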

[2] = Dissociation constant, pKa of the compound; format: physicochemical
[3] = Stability after 100 mins by HPLC-MS analysis in presence of calf intestine alkaline phosphatase; format: ADME; settings: cattle, isolated protein
[4] = Chemical stability at physiological pH at 37 deg C assessed as hydrolysis half life by 31P NMR analysis; format: physicochemical
alkaline phosphatase = assay: Stability assessed as drug remaining after 12 mins by HPLC-MS analysis in presence of calf intestine alkaline phosphatase; format: ADME; settings: cattle, read-out: Stability
[5] = Chemical stability assessed as hydrolysis half life at pH 1.4 by 31P NMR analysis; format: physicochemical; settings: buffer
P2Y purinoceptor 1 [6] = biological target: P2Y purinoceptor 1 (Rattus norvegicus, UniProt P49651); assay: Agonist activity at rat pancreas P2Y1 receptor assessed as enhancement of insulin secretion; format: functional
Serum [7] = assay: (§1) Metabolic stability in human serum assessed as hydrolysis half life at 40 mM measured for 6 days by HPLC; format: ADME, cell-free; settings: 144 h, 40000 µM
P2Y purinoceptor 6 = P2Y purinoceptor 6 (Rattus norvegicus, UniProt Q63371); assay: Agonist activity at rat P2Y6 receptor expressed in human 1321N1 cells assessed as increase in intracellular calcium concentration by dual-excitation spectrofluorimetric analysis; format: functional, cell-based
Outline: (§2)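 1321N1 astrocytoma cells stably expressing the receptor (turkey P2Y1, human P2Y2, human P2Y4, rat P2Y6) were grown with G-418 selection. Fura-2-loaded cell suspensions were exposed at 37 °C in 10 mM HEPES-buffered saline pH 7.4 with 1 mM CaCl2 and 1 mM MgCl2. Peak [Ca2+]i rise was measured over a range of concentrations to derive EC50.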

[8] = biological target: P2Y purinoceptor 1 (Rattus norvegicus) (UniProt P49651); assay: Agonist activity at rat pancreas P2Y1 receptor assessed as enhancement of insulin secretion relative to basal level; format: functional
[9] = biological target: T2, Ectonucleoside triphosphate diphosphohydrolase 1 (Bos taurus) (UniProt O18956); assay: Activity of bovine spleen NTPDase 1 assessed as drug hydrolysis at 100 uM after 7 mins by malachite green colorimetric assay relative to ATP; format: tissue-based; set-up: scale not given: the % may be the effect or the level left
T2 sequence (whole entry): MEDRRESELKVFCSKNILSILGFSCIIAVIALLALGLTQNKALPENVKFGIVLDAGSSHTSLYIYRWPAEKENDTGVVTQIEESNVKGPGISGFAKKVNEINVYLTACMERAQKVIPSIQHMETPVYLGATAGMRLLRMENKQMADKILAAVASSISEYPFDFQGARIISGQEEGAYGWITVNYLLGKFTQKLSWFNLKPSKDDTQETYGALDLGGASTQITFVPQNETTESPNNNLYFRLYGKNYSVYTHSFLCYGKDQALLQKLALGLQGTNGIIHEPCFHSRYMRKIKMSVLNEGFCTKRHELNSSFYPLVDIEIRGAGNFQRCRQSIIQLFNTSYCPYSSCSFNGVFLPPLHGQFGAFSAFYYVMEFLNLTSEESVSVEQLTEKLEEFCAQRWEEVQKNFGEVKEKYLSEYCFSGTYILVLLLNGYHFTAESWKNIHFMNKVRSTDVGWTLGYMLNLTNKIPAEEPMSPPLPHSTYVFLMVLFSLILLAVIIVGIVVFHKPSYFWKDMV

[10] = Chemical stability assessed as hydrolysis half life at 1.6 mg at pH 1.4 measured at 7 to 17 hrs interval for 5 days by HPLC-MS analysis; format: physicochemical
Outline: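 1.6 mg in 0.2 M HCl/KCl buffer with pH brought to 1.4, held at 37 °C. Sampled at 7–17 h intervals for 5 days by HPLC-ESI-MS on C18 with TEAA/MeOH gradient. Peak area versus time was fit to pseudo-first-order decay for t1/2.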

[11] = Stability at 77 ug/ml after 30 mins by HPLC in presence of calf intestine alkaline phosphatase; format: ADME; settings: cattle, isolated protein, 0.5 h
P2Y purinoceptor 1 [12] = biological target: T1, P2Y purinoceptor 1; assay: Agonist activity at turkey P2Y1 receptor expressed in human 1321N1 cells assessed as increase in intracellular calcium concentration by dual-excitation spectrofluorimetric analysis; format: functional, cell-based
[13] = as §1; format: ADME, cell-free
Serum [14] = assay: Metabolic stability in human serum assessed as hydrolysis half life at 0.25 mM measured for 18 hrs by HPLC; format: ADME, cell-free; settings: 250 µM
Outline: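 Serum from healthy-donor whole blood (12 h at 4 °C, spun 1500 × g for 15 min, stored at −80 °C) was diluted 1:3 in RPMI-1640 and incubated with the nucleotide at 37 °C. Samples were acid-quenched (0.6 M HCl), spun, neutralised with 4 M KOH and freeze-dried. They were run on C18 HPLC with a KH2PO4 pH 4.5/acetonitrile gradient. t1/2 came from the change in peak integration over time.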

P2Y purinoceptor 4 = P2Y purinoceptor 4 (Homo sapiens, UniProt P51582); assay: Agonist activity at human P2Y4 receptor expressed in human 1321N1 cells assessed as increase in intracellular calcium concentration by dual-excitation spectrofluorimetric analysis; format: functional, cell-based; outline: as §2
P2Y purinoceptor 2 = P2Y purinoceptor 2 (Homo sapiens, UniProt P41231); assay: Agonist activity at human P2Y2 receptor expressed in human 1321N1 cells assessed as increase in intracellular calcium concentration by dual-excitation spectrofluorimetric analysis; format: functional, cell-based; outline: as §2
P2Y purinoceptor 2, sequence (P41231 whole entry): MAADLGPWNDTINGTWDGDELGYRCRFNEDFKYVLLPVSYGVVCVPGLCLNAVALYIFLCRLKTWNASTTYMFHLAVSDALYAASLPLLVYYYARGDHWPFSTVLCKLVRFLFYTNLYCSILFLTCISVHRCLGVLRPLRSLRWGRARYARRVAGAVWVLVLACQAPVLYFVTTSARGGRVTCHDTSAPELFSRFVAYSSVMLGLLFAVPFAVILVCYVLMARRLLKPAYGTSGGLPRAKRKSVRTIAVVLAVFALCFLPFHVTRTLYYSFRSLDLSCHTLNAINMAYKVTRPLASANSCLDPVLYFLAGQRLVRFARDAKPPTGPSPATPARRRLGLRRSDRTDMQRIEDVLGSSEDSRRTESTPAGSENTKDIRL

T1 sequence (P49652 whole entry): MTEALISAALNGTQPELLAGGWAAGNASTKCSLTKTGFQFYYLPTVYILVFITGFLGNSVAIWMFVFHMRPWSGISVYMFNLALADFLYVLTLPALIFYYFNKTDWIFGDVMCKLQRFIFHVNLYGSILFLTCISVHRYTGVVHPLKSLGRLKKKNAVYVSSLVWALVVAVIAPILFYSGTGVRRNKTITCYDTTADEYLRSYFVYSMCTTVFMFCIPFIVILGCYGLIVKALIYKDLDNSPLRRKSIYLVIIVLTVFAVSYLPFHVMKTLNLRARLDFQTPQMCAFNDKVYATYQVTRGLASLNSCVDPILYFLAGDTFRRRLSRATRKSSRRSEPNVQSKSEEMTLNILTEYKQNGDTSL
P2Y purinoceptor 6, sequence (Q63371 whole entry): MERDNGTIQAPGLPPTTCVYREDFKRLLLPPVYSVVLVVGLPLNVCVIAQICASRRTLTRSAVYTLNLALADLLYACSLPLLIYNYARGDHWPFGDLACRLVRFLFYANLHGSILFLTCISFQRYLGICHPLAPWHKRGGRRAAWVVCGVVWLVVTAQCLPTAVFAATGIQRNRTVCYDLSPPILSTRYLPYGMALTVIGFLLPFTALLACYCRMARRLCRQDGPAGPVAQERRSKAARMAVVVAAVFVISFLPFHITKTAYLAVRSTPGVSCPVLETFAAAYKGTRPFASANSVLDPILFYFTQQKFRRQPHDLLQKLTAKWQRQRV
P2Y purinoceptor 4, sequence (P51582 whole entry): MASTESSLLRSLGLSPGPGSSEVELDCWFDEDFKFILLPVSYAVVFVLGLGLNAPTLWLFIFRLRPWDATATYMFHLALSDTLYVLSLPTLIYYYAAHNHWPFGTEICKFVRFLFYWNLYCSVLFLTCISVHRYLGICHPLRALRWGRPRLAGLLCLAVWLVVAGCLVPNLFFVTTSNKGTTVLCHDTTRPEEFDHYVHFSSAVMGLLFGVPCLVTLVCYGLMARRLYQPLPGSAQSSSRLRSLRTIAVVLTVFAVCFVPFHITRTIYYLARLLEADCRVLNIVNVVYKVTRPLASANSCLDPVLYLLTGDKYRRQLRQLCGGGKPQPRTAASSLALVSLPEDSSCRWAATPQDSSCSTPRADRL
P2Y purinoceptor 1 (Rattus norvegicus, UniProt P49651), sequence (P49651 whole entry): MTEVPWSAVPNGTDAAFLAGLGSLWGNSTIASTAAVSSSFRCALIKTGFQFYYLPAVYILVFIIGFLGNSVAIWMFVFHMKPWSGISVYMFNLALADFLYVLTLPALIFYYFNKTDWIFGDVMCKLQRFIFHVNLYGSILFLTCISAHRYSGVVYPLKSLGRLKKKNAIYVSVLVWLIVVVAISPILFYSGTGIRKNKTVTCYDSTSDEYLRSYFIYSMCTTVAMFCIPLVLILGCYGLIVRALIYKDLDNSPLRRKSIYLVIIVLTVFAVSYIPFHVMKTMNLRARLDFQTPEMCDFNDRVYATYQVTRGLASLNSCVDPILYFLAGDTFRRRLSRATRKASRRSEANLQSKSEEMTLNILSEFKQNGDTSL
P2Y purinoceptor 1 (Rattus norvegicus), sequence (P49651 whole entry): as above

Compound: BP(=O)(OC[C@H]1O[C@@H](n2cnc3c(N)ncnc32)[C@H](O)[C@@H]1O)OP(=O)(O)CP(=O)(O)O (some centres undefined)
- EC50 (P2Y purinoceptor 1 [1]): Not Active

Compound: BP(=O)(OC[C@H]1O[C@@H](n2cnc3c(N)ncnc32)[C@H](O)[C@@H]1O)OP(=O)(O)CP(=O)(O)O (single isomer, unassigned; diastereomer B)
- half-life [10]: 19 h
- Stability [11]: Stable

Compound: Nc1ncnc2c1ncn2[C@@H]1O[C@H](COP(=O)(O)OP(=O)(O)O)[C@@H](O)[C@H]1O [ADENOSINE DIPHOSPHATE]
- EC50 (P2Y purinoceptor 1 [12]): 100 nM

Compound: Nc1ncnc2c1ncn2[C@@H]1O[C@H](COP(=O)(O)OP(=O)(O)OP(=O)(O)O)[C@@H](O)[C@H]1O [ADENOSINE TRIPHOSPHATE]
- t1/2 (Serum [14]): 3.6 h
- t1/2 (Serum [7]): 7.7 h

Compound: O=c1ccn([C@@H]2O[C@H](COP(=O)(O)OP(=O)(O)OP(=O)(O)O)[C@@H](O)[C@H]2O)c(=O)[nH]1 [URIDINE TRIPHOSPHATE]
- EC50 (P2Y purinoceptor 4): 480 nM
- EC50 (P2Y purinoceptor 2): 640 nM

Compound: O=c1ccn([C@@H]2O[C@H](COP(=O)(O)OP(=O)(O)O)[C@@H](O)[C@H]2O)c(=O)[nH]1 [URIDINE_DIPHOSPHATE]
- EC50 (P2Y purinoceptor 6; read-out: EC50): 200 nM

Next, values leading:

- pKa [2]: 6.5
Compound: CSc1nc(N)c2ncn([C@@H]3O[C@H](COP(=O)(O)OP(=O)(O)O)[C@@H](O)[C@H]3O)c2n1

- Stability [3]: Unstable
- half-life [4]: 1400 h
- remaining at 0.2 h (alkaline phosphatase): 40%
- half-life [5]: 5.9 h
- EC50 (P2Y purinoceptor 1 [6]): 28 nM
Compound: BP(=O)(OC[C@H]1O[C@@H](n2cnc3c(N)nc(SC)nc32)[C@H](O)[C@@H]1O)OP(=O)(O)OP(=O)(O)O (single isomer, unassigned; diastereomer A) [listing 1 of 2 here]

- Stability (Serum [7]): Stable
- EC50 (P2Y purinoceptor 6; 1321-n1): Not Active
Compound: BP(=O)(OC[C@H]1O[C@@H](n2cnc3c(N)nc(SC)nc32)[C@H](O)[C@@H]1O)OP(=O)(O)CP(=O)(O)O (single isomer, unassigned; diastereomer A)

- fold change (FC) [8]: 9
- Activity [9]: 14%
Compound: BP(=O)(OC[C@H]1O[C@@H](n2cnc3c(N)nc(SC)nc32)[C@H](O)[C@@H]1O)OP(=O)(O)OP(=O)(O)O (single isomer, unassigned; diastereomer A) [listing 2 of 2 here]

- EC50 (P2Y purinoceptor 1 [12]): 17200 nM
- half-life [10]: 14.5 h
- Stability [11]: Stable
- half-life at 40000 µM [13]: 71.9 h
Compound: BP(=O)(OC[C@H]1O[C@@H](n2cnc3c(N)nc(SC)nc32)[C@H](O)[C@@H]1O)OP(=O)(O)CP(=O)(O)O (single isomer, unassigned; diastereomer B)

- Activity [9]: 59%
Compound: BP(=O)(OC[C@H]1O[C@@H](n2cnc3c(N)nc(SC)nc32)[C@H](O)[C@@H]1O)OP(=O)(O)OP(=O)(O)O (single isomer, unassigned; diastereomer B)
